Measurements taken from ChEMBL document CHEMBL3817728, “Synthesis, Evaluation, and Mechanism Study of Novel Indole-Chalcone Derivatives Exerting Effective Antitumor Activity Through Microtubule Destabilization in Vitro and in Vivo” (J Med Chem, 2016).

Experiments:
[1] = Metabolic stability in Sprague-Dawley rat liver microsomes assessed as compound remaining at 30 mins in presence of NADPH regenerating system by HPLC method; assay type: ADME; settings: read-out: Stability
Method in brief: (§1)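 Test compound incubated with rat liver microsomes at 37 ℃ in buffer containing an NADPH regenerating system for the stated time. Remaining parent compound was quantified by HPLC.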

[2] = Metabolic stability in Sprague-Dawley rat liver microsomes assessed as compound remaining at 60 mins in presence of NADPH regenerating system by HPLC method; assay type: ADME; settings: read-out: Stability; method in brief: as §1
[3] = Metabolic stability in Sprague-Dawley rat liver microsomes assessed as compound remaining at 90 mins in presence of NADPH regenerating system by HPLC method; assay type: ADME; settings: read-out: Stability; method in brief: as §1
[4] = Metabolic stability in Sprague-Dawley rat liver microsomes assessed as compound remaining at 120 mins in presence of NADPH regenerating system by HPLC method; assay type: ADME; settings: read-out: Stability
Method in brief: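 Rat liver microsomes incubated with compound at 37 ℃ for indicated times in buffer containing NADPH regenerating system; residual parent determined by HPLC.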

A549 [5] = assay: Cytotoxicity against human A549 cells assessed as cell viability after 48 hrs by MTT assay; assay type: functional, cell-based; settings: A549, 48 h
Method in brief: (§2)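 Cancer cell lines treated with compound for 48 h, and viability read by MTT assay. IC50 given as mean ± SD from at least three independent experiments.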

HeLa = assay: Cytotoxicity against human HeLa cells assessed as cell viability after 48 hrs by MTT assay; assay type: functional, cell-based; method in brief: as §2
[6] = Cytotoxicity against human Bel7402 cells assessed as cell viability after 48 hrs by MTT assay; assay type: functional, cell-based; settings: Bel-7402, 48 h; method in brief: as §2
A2780 = assay: Cytotoxicity against human A2780 cells assessed as cell viability after 48 hrs by MTT assay; assay type: functional, cell-based; settings: A2780, 48 h; method in brief: as §2
[7] = Cytotoxicity against human HCT8 cells assessed as cell viability after 48 hrs by MTT assay; assay type: functional, cell-based; settings: HCT-8, 48 h; method in brief: as §2
[8] = Cytotoxicity against human A2780/TAX cells assessed as growth inhibition after 48 hrs by MTT assay; assay type: functional, cell-based
Method in brief: (§3)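 Drug-resistant lines were tested by a 48 h MTT viability assay. IC50 was derived from dose-response curves and reported as mean ± SE of at least three independent experiments.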

[9] = Cytotoxicity against human HCT8/VCT cells assessed as growth inhibition after 48 hrs by MTT assay; assay type: functional, cell-based; method in brief: as §3
[10] = Cytotoxicity against human MCF7/DX cells assessed as growth inhibition after 48 hrs by MTT assay; assay type: functional, cell-based; method in brief: as §3
A549 [11] = assay: Antitumor activity against human A549 cells xenografted in BALB/c nude mouse assessed as tumor growth inhibition at 30 mg/kg, ip administered every other day for 1 month measured every other day post dose relative to vehicle-treated control; assay type: functional; settings: read-out: TGI
Mus musculus = assay: Toxicity in BALB/c nude mouse xenografted with human A549 cells assessed as loss of body weight at 30 mg/kg, ip administered every other day for 1 month measured every other day post dose relative to vehicle-treated control; assay type: organism-based; settings: in vivo
[12] = Solubility of the compound in sodium phosphate buffer at pH 7.4 at 25 +/- 1 degC; assay type: physicochemical
MCF7 = assay: Cytotoxicity against human MCF7 cells assessed as cell viability after 48 hrs by MTT assay; assay type: functional, cell-based; settings: MCF7, 48 h; method in brief: as §2

solubility [12] [mg/mL] | SMILES | remaining at 0.5 h [1] [%] | remaining at 1 h [2] [%] | remaining at 1.5 h [3] [%] | remaining at 2 h [4] [%] | IC50 (A549 [5]) [nM] | IC50 (HeLa) [nM] | IC50 [6] [nM] | IC50 (A2780) [nM] | IC50 [7] [nM] | IC50 [8] [nM] | IC50 [9] [nM] | IC50 [10] [nM] | inhibition in vivo at 30 mg/kg (A549 [11]) [%] | Activity (Mus musculus) | IC50 (MCF7) [nM]
 | COc1ccc(/C=C\c2cc(OC)c(OC)c(OC)c2)cc1O [COMBRETASTATIN A4] | 68.1 | 28.6 | 23.1 | 20.7 | 5 | 12 | 3 | 9 | 1.7 | 58 | 5 | 27 |  |  | 
125 | COc1ccc2c(/C=C(\C)C(=O)c3cc(OC)c(OC)c(OC)c3)cn(P(=O)([O-])[O-])c2c1.[Na+].[Na+] |  |  |  |  | 56 | 78 | 61 | 43 | 92 |  |  |  | 70.4 | Non-toxic | 38
